From ChEMBL document CHEMBL1811814, “Synthesis and evaluation of indole, pyrazole, chromone and pyrimidine based conjugates for tumor growth inhibitory activities--development of highly efficacious cytotoxic agents” (Eur J Med Chem, 2010)

Legend:
Format in all cases: functional
Parameters in all cases: scale not given: the % may be the effect or the level left
SW-620 = experiment: Growth inhibition of human SW620 cells assessed tumor cell growth at 10^-5 M
In short: (§1)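 Single-dose screen at 10^-5 M across the 60 human tumor cell line panel, run to NCI standards. The value is the percent growth of each cell line in the presence of compound. Compounds active at this dose moved on to five-concentration testing (10^-4 to 10^-8 M).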

786-0 = experiment: Growth inhibition of human 786-0 cells assessed tumor cell growth at 10^-5 M
In short: (§2)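 NCI 60-human-tumor-cell-line panel screen. Each compound was tested at a single concentration of 10^-5 M, and percent growth of tumor cells was recorded for each cell line. Growth inhibition was expressed from these percent-growth values.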

OVCAR-5 = experiment: Growth inhibition of human OVCAR5 cells assessed tumor cell growth at 10^-5 M; in short: as §2
OVCAR-8 = experiment: Growth inhibition of human OVCAR8 cells assessed tumor cell growth at 10^-5 M; in short: as §2
SK-MEL-28 = experiment: Growth inhibition of human SK-MEL-28 cells assessed tumor cell growth at 10^-5 M; in short: as §2
CCRF-CEM = experiment: Growth inhibition of human CCRF-CEM cells assessed tumor cell growth at 10^-5 M; in short: as §2
HOP-62 = experiment: Growth inhibition of human HOP62 cells assessed tumor cell growth at 10^-5 M; in short: as §2
SF-268 = experiment: Growth inhibition of human SF268 cells assessed tumor cell growth at 10^-5 M; in short: as §2
K562 = experiment: Growth inhibition of human K562 cells assessed tumor cell growth at 10^-5 M; in short: as §2
KM12 = experiment: Growth inhibition of human KM12 cells assessed tumor cell growth at 10^-5 M; in short: as §2
HT-29 = experiment: Growth inhibition of human HT-29 cells assessed tumor cell growth at 10^-5 M; in short: as §2
MDA-MB-468 = experiment: Growth inhibition of human MDA-MB-468 cells assessed tumor cell growth at 10^-5 M; in short: as §2
TK-10 = experiment: Growth inhibition of human TK10 cells assessed tumor cell growth at 10^-5 M; in short: as §1
SNB-19 = experiment: Growth inhibition of human SNB19 cells assessed tumor cell growth at 10^-5 M; in short: as §1
[1] = Growth inhibition of human […] cells assessed tumor cell growth at 10^-5 M; in short: as §2
UACC-257 = experiment: Growth inhibition of human UACC257 cells assessed tumor cell growth at 10^-5 M; in short: as §1
MCF7 = experiment: Growth inhibition of human MCF7 cells assessed tumor cell growth at 10^-5 M; in short: as §2
NCI-H460 = experiment: Growth inhibition of human NCI-H460 cells assessed tumor cell growth at 10^-5 M; in short: as §2
HL-60(TB) = experiment: Growth inhibition of human HL-60(TB) cells assessed tumor cell growth at 10^-5 M
In short: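 HL-60(TB), part of the 60-line panel, tested at a single concentration of 10^-5 M. The read-out is percent tumor cell growth relative to untreated growth.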

BT-549 = experiment: Growth inhibition of human BT549 cells assessed tumor cell growth at 10^-5 M; in short: as §2
NCI/ADR-RES = experiment: Growth inhibition of human NCI/ADR-RES cells assessed tumor cell growth at 10^-5 M; in short: as §2
EKVX = experiment: Growth inhibition of human EKVX cells assessed tumor cell growth at 10^-5 M; in short: as §2
A498 = experiment: Growth inhibition of human A498 cells assessed tumor cell growth at 10^-5 M; in short: as §2
RXF 393 = experiment: Growth inhibition of human RXF393 cells assessed tumor cell growth at 10^-5 M; in short: as §2
COLO 205 = experiment: Growth inhibition of human COLO205 cells assessed tumor cell growth at 10^-5 M; in short: as §2
DU-145 = experiment: Growth inhibition of human DU145 cells assessed tumor cell growth at 10^-5 M; in short: as §2
SK-MEL-5 = experiment: Growth inhibition of human SK-MEL-5 cells assessed tumor cell growth at 10^-5 M; in short: as §2
SF-295 = experiment: Growth inhibition of human SF295 cells assessed tumor cell growth at 10^-5 M; in short: as §2
UO-31 = experiment: Growth inhibition of human UO31 cells assessed tumor cell growth at 10^-5 M; in short: as §1
ACHN = experiment: Growth inhibition of human ACHN cells assessed tumor cell growth at 10^-5 M; in short: as §2
LOX IMVI = experiment: Growth inhibition of human LOXIMVI cells assessed tumor cell growth at 10^-5 M; in short: as §2
CAKI-1 = experiment: Growth inhibition of human Caki1 cells assessed tumor cell growth at 10^-5 M; in short: as §2
OVCAR-4 = experiment: Growth inhibition of human OVCAR4 cells assessed tumor cell growth at 10^-5 M; in short: as §2
M14 = experiment: Growth inhibition of human M14 cells assessed tumor cell growth at 10^-5 M; in short: as §2
MOLT-4 = experiment: Growth inhibition of human MOLT4 cells assessed tumor cell growth at 10^-5 M; in short: as §2
UACC-62 = experiment: Growth inhibition of human UACC62 cells assessed tumor cell growth at 10^-5 M; in short: as §1
[2] = Growth inhibition of human Hs 578T cells assessed tumor cell growth at 10^-5 M; in short: as §2
A549 = experiment: Growth inhibition of human A549 cells assessed tumor cell growth at 10^-5 M; in short: as §2
MDA-MB-231 = experiment: Growth inhibition of human MDA-MB-231 cells assessed tumor cell growth at 10^-5 M; in short: as §2
NCI-H522 = experiment: Growth inhibition of human NCI-H522 cells assessed tumor cell growth at 10^-5 M; in short: as §2
HCT-15 = experiment: Growth inhibition of human HCT15 cells assessed tumor cell growth at 10^-5 M; in short: as §2
OVCAR-3 = experiment: Growth inhibition of human OVCAR3 cells assessed tumor cell growth at 10^-5 M; in short: as §2
T47D = experiment: Growth inhibition of human T47D cells assessed tumor cell growth at 10^-5 M; in short: as §1
SK-OV-3 = experiment: Growth inhibition of human SKOV3 cells assessed tumor cell growth at 10^-5 M; in short: as §2
NCI-H226 = experiment: Growth inhibition of human NCI-H226 cells assessed tumor cell growth at 10^-5 M; in short: as §2
HCC 2998 = experiment: Growth inhibition of human HCC2998 cells assessed tumor cell growth at 10^-5 M; in short: as §2
MDA-MB-435 = experiment: Growth inhibition of human MDA-MB-435 cells assessed tumor cell growth at 10^-5 M; in short: as §2
NCI-H23 = experiment: Growth inhibition of human NCI-H23 cells assessed tumor cell growth at 10^-5 M; in short: as §2
Malme-3M = experiment: Growth inhibition of human MALME-3M cells assessed tumor cell growth at 10^-5 M; in short: as §2
SN12C = experiment: Growth inhibition of human SN12C cells assessed tumor cell growth at 10^-5 M; in short: as §2
SF-539 = experiment: Growth inhibition of human SF539 cells assessed tumor cell growth at 10^-5 M; in short: as §2
NCI-H322M = experiment: Growth inhibition of human NCI-H322M cells assessed tumor cell growth at 10^-5 M; in short: as §2
SK-MEL-2 = experiment: Growth inhibition of human SK-MEL-2 cells assessed tumor cell growth at 10^-5 M; in short: as §2
U-251 = experiment: Growth inhibition of human U251 cells assessed tumor cell growth at 10^-5 M; in short: as §1
SNB-75 = experiment: Growth inhibition of human SNB75 cells assessed tumor cell growth at 10^-5 M; in short: as §1
HCT-116 = experiment: Growth inhibition of human HCT116 cells assessed tumor cell growth at 10^-5 M; in short: as §2
PC-3 = experiment: Growth inhibition of human PC3 cells assessed tumor cell growth at 10^-5 M; in short: as §2
HOP-92 = experiment: Growth inhibition of human HOP92 cells assessed tumor cell growth at 10^-5 M; in short: as §2
IGROV-1 = experiment: Growth inhibition of human IGROV1 cells assessed tumor cell growth at 10^-5 M; in short: as §2

CC1=NN(c2cccc(Cl)c2)C(=O)/C1=C\c1cn(S(=O)(=O)c2ccc(C)cc2)c2ccccc12
Activity (SW-620): 98.36% | Activity (786-0): 94.95% | Activity (OVCAR-5): 88.09% | Activity (OVCAR-8): 107.68% | Activity (SK-MEL-28): 125.16% | Activity (CCRF-CEM): 134.54% | Activity (HOP-62): 62.28% | Activity (SF-268): 103.69% | Activity (K562): 138.24% | Activity (KM12): 109.5% | Activity (HT-29): 122.1% | Activity (MDA-MB-468): 118.75% | Activity (TK-10): 166.55% | Activity (SNB-19): 114.11% | Activity [1]: 113.1% | Activity (UACC-257): 114.55% | Activity (MCF7): 113.07% | Activity (NCI-H460): 119.39% | Activity (HL-60(TB)): 114.07% | Activity (BT-549): 111.59% | Activity (NCI/ADR-RES): 85.11% | Activity (EKVX): 97.98% | Activity (A498): 117.06% | Activity (RXF 393): 137.02% | Activity (COLO 205): 142.35% | Activity (DU-145): 114.18% | Activity (SK-MEL-5): 105.66% | Activity (SF-295): 114.23% | Activity (UO-31): 78.22% | Activity (ACHN): 97.51% | Activity (LOX IMVI): 97.36% | Activity (CAKI-1): 87.81% | Activity (OVCAR-4): 103.09% | Activity (M14): 82.05% | Activity (MOLT-4): 173.14% | Activity (UACC-62): 86.46% | Activity [2]: 115.57% | Activity (A549): 108.98% | Activity (MDA-MB-231): 85.37% | Activity (NCI-H522): 107.2% | Activity (HCT-15): 105.27% | Activity (OVCAR-3): 110.25% | Activity (T47D): 91.46% | Activity (SK-OV-3): 105.37% | Activity (NCI-H226): 79.93% | Activity (HCC 2998): 88.49% | Activity (MDA-MB-435): 105.48% | Activity (NCI-H23): 83.92% | Activity (Malme-3M): 114.11% | Activity (SN12C): 97.46% | Activity (SF-539): 114% | Activity (NCI-H322M): 105.18% | Activity (SK-MEL-2): 113.68% | Activity (U-251): 102.73% | Activity (SNB-75): 89.33% | Activity (HCT-116): 88.23%

C#CCN1C(=O)/C(=C\c2cn(CC#C)c3ccccc23)c2ccccc21
Activity (SW-620): 102% | Activity (786-0): 109% | Activity (OVCAR-5): 101% | Activity (OVCAR-8): 95.6% | Activity (CCRF-CEM): 86% | Activity (HOP-62): 102% | Activity (SF-268): 95.6% | Activity (K562): 87.4% | Activity (KM12): 101% | Activity (HT-29): 101% | Activity (MDA-MB-468): 133% | Activity (TK-10): 112% | Activity (SNB-19): 96.7% | Activity [1]: 90.9% | Activity (UACC-257): 97.8% | Activity (NCI-H460): 98.6% | Activity (HL-60(TB)): 101.9% | Activity (BT-549): 96.7% | Activity (NCI/ADR-RES): 106% | Activity (A498): 101% | Activity (RXF 393): 126% | Activity (COLO 205): 77.9% | Activity (DU-145): 109% | Activity (SK-MEL-5): 91% | Activity (UO-31): 74.9% | Activity (ACHN): 92.7% | Activity (LOX IMVI): 103% | Activity (CAKI-1): 120% | Activity (M14): 98.6% | Activity (MOLT-4): 87.3% | Activity (UACC-62): 78.4% | Activity (PC-3): 80% | Activity [2]: 105% | Activity (A549): 98.9% | Activity (MDA-MB-231): 82.7% | Activity (NCI-H522): 96.6% | Activity (HCT-15): 104% | Activity (OVCAR-3): 102% | Activity (T47D): 96.4% | Activity (SK-OV-3): 97.8% | Activity (NCI-H226): 86.5% | Activity (HOP-92): 75.1% | Activity (HCC 2998): 107% | Activity (MDA-MB-435): 114% | Activity (NCI-H23): 92% | Activity (IGROV-1): 91.2% | Activity (Malme-3M): 161% | Activity (SN12C): 89.2% | Activity (SF-539): 91.5% | Activity (NCI-H322M): 110% | Activity (SK-MEL-2): 99.8% | Activity (U-251): 98.4% | Activity (HCT-116): 97.4%
